ChEMBL document CHEMBL1143542, “Structure-activity relationships of bivalent aminoglycosides and evaluation of their microbiological activities” (2005)
≈ marks a conversion by molar mass, not a printed value.

Tests used:
[1] = test system: Pseudomonas aeruginosa; assay: In vitro minimum inhibitory concentration against Pseudomonas aeruginosa PAO-1; type: functional
How it was run: (§1)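 Broth microdilution following CLSI M100-S12. Stocks were 10 mg/mL in water, diluted in Mueller–Hinton broth to a top level of 128, then serially 2-fold in plates. Bacteria in cation-adjusted Mueller–Hinton broth were mixed 1:1 with drug and incubated 16–20 h at 35 °C. MIC was the lowest concentration with no visible growth. Run in duplicate with no-antibiotic and no-inoculum (sterility) controls.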

[2] = test system: Enterococcus faecalis; assay: In vitro minimum inhibitory concentration against Enterococcus faecalis 29212; type: functional; how it was run: as §1
[3] = test system: Pseudomonas aeruginosa; assay: In vitro minimum inhibitory concentration against Pseudomonas aeruginosa ATCC 27853; type: functional; how it was run: as §1
[4] = test system: Escherichia coli; assay: In vitro minimum inhibitory concentration against Escherichia coli ATCC 25922; type: functional; how it was run: as §1
[5] = test system: Staphylococcus aureus; assay: In vitro minimum inhibitory concentration against Staphylococcus aureus MRSA 3359; type: functional; how it was run: as §1
[6] = test system: Staphylococcus aureus; assay: In vitro minimum inhibitory concentration against Staphylococcus aureus ATCC 29213; type: functional; how it was run: as §1
[7] = test system: Pseudomonas aeruginosa; assay: In vitro minimum inhibitory concentration against Pseudomonas aeruginosa PAO-1 Minimum inhibitory concentration against Pseudomonas aeruginosa PAO-1; type: functional; how it was run: as §1
[8] = test system: Pseudomonas aeruginosa; assay: Susceptibility testing against Pseudomonas aeruginosa PAE_NUH21; S=Susceptible; type: functional, organism-based
How it was run: (§2)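 Disk diffusion susceptibility profiling against a panel of empirically used antipseudomonal antibiotics. Each strain was categorised as susceptible (S) or intermediate (I).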

[9] = test system: Pseudomonas aeruginosa; assay: Susceptibility testing against Pseudomonas aeruginosa ATCC 27853; S=Susceptible; type: functional, organism-based; how it was run: as §2
[10] = test system: Pseudomonas aeruginosa; assay: Susceptibility testing against Pseudomonas aeruginosa PAE_NUH20; S=Susceptible; type: functional, organism-based; how it was run: as §2
[11] = test system: Pseudomonas aeruginosa; assay: Susceptibility testing against Pseudomonas aeruginosa PAE_NUH17; S=Susceptible; type: functional, organism-based; how it was run: as §2
[12] = test system: Pseudomonas aeruginosa; assay: Susceptibility testing against Pseudomonas aeruginosa PAE_NUH06; R=Resistant; type: functional, organism-based
How it was run: (§3)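 Disk diffusion susceptibility profiling of P. aeruginosa reference and clinical isolates against empirically used antipseudomonal antibiotics. Each isolate was categorised as susceptible, intermediate or resistant.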

[13] = test system: Pseudomonas aeruginosa; assay: Susceptibility testing against Pseudomonas aeruginosa PAE_NUH19; S=Susceptible; type: functional, organism-based; how it was run: as §2
[14] = test system: Pseudomonas aeruginosa; assay: Susceptibility testing against Pseudomonas aeruginosa PAE_NUH03; R=Resistant; type: functional, organism-based; how it was run: as §3
[15] = test system: Pseudomonas aeruginosa; assay: Susceptibility testing against Pseudomonas aeruginosa PAE_NUH04; R=Resistant; type: functional, organism-based; how it was run: as §3
[16] = test system: Pseudomonas aeruginosa; assay: Susceptibility testing against Pseudomonas aeruginosa PAE_NUH22; S=Susceptible; type: functional, organism-based; how it was run: as §2
[17] = test system: Pseudomonas aeruginosa; assay: Susceptibility testing against Pseudomonas aeruginosa PAE_NUH23; S=Susceptible; type: functional, organism-based; how it was run: as §2
[18] = test system: Pseudomonas aeruginosa; assay: Susceptibility testing against Pseudomonas aeruginosa PAE_NUH18; S=Susceptible; type: functional, organism-based; how it was run: as §2
[19] = test system: Pseudomonas aeruginosa; assay: Susceptibility testing against Pseudomonas aeruginosa PAE_NUH02; R=Resistant; type: functional, organism-based; how it was run: as §3
[20] = test system: Pseudomonas aeruginosa; assay: Susceptibility testing against Pseudomonas aeruginosa PAE_NUH25; S=Susceptible; type: functional, organism-based; how it was run: as §2
[21] = test system: Pseudomonas aeruginosa; assay: Susceptibility testing against Pseudomonas aeruginosa PAE_NUH01; R=Resistant; type: functional, organism-based; how it was run: as §3
[22] = test system: Pseudomonas aeruginosa; assay: Susceptibility testing against Pseudomonas aeruginosa PAE_NUH24; S=Susceptible; type: functional, organism-based; how it was run: as §2
[23] = test system: Pseudomonas aeruginosa; assay: Susceptibility testing against Pseudomonas aeruginosa PAE_NUH05; R=Resistant; type: functional, organism-based; how it was run: as §3
[24] = test system: Pseudomonas aeruginosa; assay: Susceptibility testing against Pseudomonas aeruginosa PAE_NUH07; R=Resistant; type: functional, organism-based; how it was run: as §3

`CCN(CCCN(CC)C[C@@H](O)CO[C@@H]1[C@@H](O)[C@H](N)C[C@H](N)[C@H]1O[C@H]1O[C@H](CN)[C@@H](O)[C@H](O)[C@H]1N)C[C@@H](O)CO[C@@H]1[C@@H](O)[C@H](N)C[C@H](N)[C@H]1O[C@H]1O[C@H](CN)[C@@H](O)[C@H](O)[C@H]1N` was tested, and the MIC [1] was 6.3 µg/mL (≈ 7.1 µM), the MIC [2] was greater than 50 µg/mL and the MIC [3] was 6.3 µg/mL (≈ 7.1 µM). It also gave an MIC [4] of 12.5 µg/mL (≈ 14.1 µM), an MIC [5] of 50 µg/mL (≈ 56.4 µM) and an MIC [6] of 3.1 µg/mL (≈ 3.49 µM).

`NC[C@H]1O[C@H](O[C@H]2[C@H](OC[C@H](O)CN3CCCN(C[C@@H](O)CO[C@@H]4[C@@H](O)[C@H](N)C[C@H](N)[C@H]4O[C@H]4O[C@H](CN)[C@@H](O)[C@H](O)[C@H]4N)CC3)[C@@H](O)[C@H](N)C[C@@H]2N)[C@H](N)[C@@H](O)[C@@H]1O` gave an MIC [1] of 50 µg/mL (≈ 58.3 µM), an MIC [2] greater than 50 µg/mL and an MIC [3] of 12.5 µg/mL (≈ 14.6 µM). It also gave an MIC [4] of 50 µg/mL (≈ 58.3 µM), an MIC [5] greater than 50 µg/mL and an MIC [6] of 12.5 µg/mL (≈ 14.6 µM).

`NC[C@H]1O[C@H](O[C@H]2[C@H](OC[C@H](O)CNCCCNCCNC[C@@H](O)CO[C@@H]3[C@@H](O)[C@H](N)C[C@H](N)[C@H]3O[C@H]3O[C@H](CN)[C@@H](O)[C@H](O)[C@H]3N)[C@@H](O)[C@H](N)C[C@@H]2N)[C@H](N)[C@@H](O)[C@@H]1O` gave an MIC [2] greater than 50 µg/mL, an MIC [3] greater than 50 µg/mL and an MIC [4] greater than 50 µg/mL. It also gave an MIC [7] greater than 50 µg/mL, an MIC [5] greater than 50 µg/mL and an MIC [6] greater than 50 µg/mL.

For `NC[C@H]1O[C@H](O[C@H]2[C@H](OC[C@H](O)CN3CCN(C[C@@H](O)CO[C@@H]4[C@@H](O)[C@H](N)C[C@H](N)[C@H]4O[C@H]4O[C@H](CN)[C@@H](O)[C@H](O)[C@H]4N)CC3)[C@@H](O)[C@H](N)C[C@@H]2N)[C@H](N)[C@@H](O)[C@@H]1O`, the MIC [1] was 25 µg/mL (≈ 29.7 µM), the MIC [2] was greater than 50 µg/mL and the MIC [3] was 25 µg/mL (≈ 29.7 µM). It also gave an MIC [4] of 25 µg/mL (≈ 29.7 µM), an MIC [5] greater than 50 µg/mL and an MIC [6] of 12.5 µg/mL (≈ 14.8 µM).

`O=C(O)c1cn(C2CC2)c2cc(N3CCNCC3)c(F)cc2c1=O` was tested, and the Activity [8] was “Susceptible”, the Activity [9] was “Susceptible” and the Activity [10] was “Susceptible”. The Activity [11] was “Susceptible”, the Activity [12] was “Resistant” and the Activity [13] was “Susceptible”. The Activity [14] was “Resistant”, the Activity [15] was “Resistant” and the Activity [16] was “Susceptible”. The Activity [17] was “Susceptible”, the Activity [18] was “Susceptible” and the Activity [19] was “Resistant”. The Activity [20] was “Susceptible”, the Activity [21] was “Resistant” and the Activity [22] was “Susceptible”. For the same compound, the Activity [23] was “Resistant” and the Activity [24] was “Resistant”.

`NC[C@@H]1C[C@H](O)[C@@H](N)[C@H](O[C@H]2[C@H](O)[C@@H](OC[C@@H](O)CNCCCNC[C@@H](O)CO[C@@H]3[C@@H](O)[C@H](O[C@H]4O[C@H](CN)[C@@H](O)C[C@H]4N)[C@@H](N)C[C@H]3N)[C@H](N)C[C@@H]2N)O1` showed an MIC [2] greater than 20.9 µg/mL, an MIC [3] of 2.6 µg/mL (≈ 3.25 µM) and an MIC [4] of 20.9 µg/mL (≈ 26.2 µM). For the same compound, the MIC [7] was 1.3 µg/mL (≈ 1.63 µM), the MIC [5] was 10.4 µg/mL (≈ 13 µM) and the MIC [6] was 1.3 µg/mL (≈ 1.63 µM).

Compound `NC[C@H]1O[C@H](O[C@H]2[C@H](OC[C@H](O)CN3CC4CC3CN4C[C@@H](O)CO[C@@H]3[C@@H](O)[C@H](N)C[C@H](N)[C@H]3O[C@H]3O[C@H](CN)[C@@H](O)[C@H](O)[C@H]3N)[C@@H](O)[C@H](N)C[C@@H]2N)[C@H](N)[C@@H](O)[C@@H]1O` has an MIC [1] of 50 µg/mL (≈ 58.5 µM), an MIC [2] greater than 50 µg/mL and an MIC [3] of 12.5 µg/mL (≈ 14.6 µM). It also gave an MIC [4] greater than 50 µg/mL, an MIC [5] greater than 50 µg/mL and an MIC [6] of 12.5 µg/mL (≈ 14.6 µM).

Compound `NC[C@H]1O[C@H](O[C@H]2[C@H](OC[C@H](O)CN[C@H]3CC[C@H](NC[C@@H](O)CO[C@@H]4[C@@H](O)[C@H](N)C[C@H](N)[C@H]4O[C@H]4O[C@H](CN)[C@@H](O)[C@H](O)[C@H]4N)CC3)[C@@H](O)[C@H](N)C[C@@H]2N)[C@H](N)[C@@H](O)[C@@H]1O` has an MIC [2] greater than 50 µg/mL, an MIC [3] of 1.6 µg/mL (≈ 1.84 µM) and an MIC [4] of 25 µg/mL (≈ 28.7 µM). It also gave an MIC [5] of 50 µg/mL (≈ 57.4 µM) and an MIC [6] of 50 µg/mL (≈ 57.4 µM).
